Laboratory results taken from ChEMBL document CHEMBL1687736, “Identification and biochemical characterization of small-molecule inhibitors of Clostridium botulinum neurotoxin serotype A” (Antimicrob Agents Chemother, 2009).
Active and inactive are the calls of the source. The calls are words filed in the database; no cut-off is given here.

How the values were obtained:
[1] = target: Botulinum neurotoxin type A (Clostridium botulinum) (UniProt P0DPI0); assay: Inhibition of Clostridium botulinum BoNT/A light chain-mediated SNAP-25 cleavage in mouse Neuro2a cells at 10 uM after 30 mins by Western blotting; format: cell-based
Sequence of Botulinum neurotoxin type A (Clostridium botulinum) (P0DPI0 2-448 limits assumed): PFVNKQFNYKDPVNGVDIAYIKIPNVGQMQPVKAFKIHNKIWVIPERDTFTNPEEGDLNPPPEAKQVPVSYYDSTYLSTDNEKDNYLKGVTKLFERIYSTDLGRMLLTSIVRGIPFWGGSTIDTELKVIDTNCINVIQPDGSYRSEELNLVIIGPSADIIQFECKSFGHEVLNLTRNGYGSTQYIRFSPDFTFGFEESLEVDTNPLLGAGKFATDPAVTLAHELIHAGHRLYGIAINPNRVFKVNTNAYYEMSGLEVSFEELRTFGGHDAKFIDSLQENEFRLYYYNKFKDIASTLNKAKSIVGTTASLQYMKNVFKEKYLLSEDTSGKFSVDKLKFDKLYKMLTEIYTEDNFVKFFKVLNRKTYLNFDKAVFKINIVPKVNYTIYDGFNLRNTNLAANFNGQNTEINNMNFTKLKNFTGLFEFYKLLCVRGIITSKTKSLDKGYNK

[2] = target: Botulinum neurotoxin type A (Clostridium botulinum) (UniProt P0DPI0); assay: Inhibition of Clostridium botulinum BoNT/A light chain-mediated SNAP-25 cleavage in mouse Neuro2a cells at 15 uM after 30 mins by Western blotting; format: cell-based
[3] = target: T1, Botulinum neurotoxin type A (Clostridium botulinum, UniProt P0DPI0); assay: Inhibition of protease activity of recombinant Clostridium botulinum BoNT/A (1 to 425) light chain after 5 mins by HPLC-based assay
T1 sequence (P0DPI0 2-448 limits assumed): as above
Procedure, shortened: (§1)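 Recombinant BoNT/A light chain, full-length at 140 nM or truncated (residues 1-425) at 620 nM final, with 0.8 mM 17-mer SNAP-25 (187-203) peptide in 50 mM HEPES pH 7.3. Inhibitor was added from DMSO at nine concentrations, then 5 min at 37°C. Stopped with 0.7% TFA, cleavage quantified by reverse-phase HPLC, and IC50 derived by log-probit analysis.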

[4] = Inhibition of zinc carboxypeptidase A at up to 20 uM
Procedure, shortened: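 Carboxypeptidase A kit plate assay: CPA with compounds from DMSO at various concentrations, 5 min at 25°C, then stop solution and absorbance read at 350 nm. Percent inhibition was taken versus CPA with DMSO; potato tuber CPA inhibitor served as control. Two independent determinations, each in triplicate.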

[5] = target: Botulinum neurotoxin type A (Clostridium botulinum) (UniProt P0DPI0); assay: Inhibition of Clostridium botulinum BoNT/A-mediated neuromuscular block in CD1 mouse phrenic nerve hemidiaphragm assessed as time required to 50% loss of twitch tension at 10 uM after 15 to 20 mins
[6] = target: T1, Botulinum neurotoxin type A; assay: Inhibition of protease activity of recombinant full-length Clostridium botulinum BoNT/A light chain after 5 mins by HPLC-based assay; procedure, shortened: as §1
[7] = target: T2, Botulinum neurotoxin type B (Clostridium botulinum) (UniProt P10844); assay: Inhibition of protease activity of recombinant full-length Clostridium botulinum BoNT/B light chain at 20 uM after 5 mins by HPLC-based assay
T2 sequence (whole entry): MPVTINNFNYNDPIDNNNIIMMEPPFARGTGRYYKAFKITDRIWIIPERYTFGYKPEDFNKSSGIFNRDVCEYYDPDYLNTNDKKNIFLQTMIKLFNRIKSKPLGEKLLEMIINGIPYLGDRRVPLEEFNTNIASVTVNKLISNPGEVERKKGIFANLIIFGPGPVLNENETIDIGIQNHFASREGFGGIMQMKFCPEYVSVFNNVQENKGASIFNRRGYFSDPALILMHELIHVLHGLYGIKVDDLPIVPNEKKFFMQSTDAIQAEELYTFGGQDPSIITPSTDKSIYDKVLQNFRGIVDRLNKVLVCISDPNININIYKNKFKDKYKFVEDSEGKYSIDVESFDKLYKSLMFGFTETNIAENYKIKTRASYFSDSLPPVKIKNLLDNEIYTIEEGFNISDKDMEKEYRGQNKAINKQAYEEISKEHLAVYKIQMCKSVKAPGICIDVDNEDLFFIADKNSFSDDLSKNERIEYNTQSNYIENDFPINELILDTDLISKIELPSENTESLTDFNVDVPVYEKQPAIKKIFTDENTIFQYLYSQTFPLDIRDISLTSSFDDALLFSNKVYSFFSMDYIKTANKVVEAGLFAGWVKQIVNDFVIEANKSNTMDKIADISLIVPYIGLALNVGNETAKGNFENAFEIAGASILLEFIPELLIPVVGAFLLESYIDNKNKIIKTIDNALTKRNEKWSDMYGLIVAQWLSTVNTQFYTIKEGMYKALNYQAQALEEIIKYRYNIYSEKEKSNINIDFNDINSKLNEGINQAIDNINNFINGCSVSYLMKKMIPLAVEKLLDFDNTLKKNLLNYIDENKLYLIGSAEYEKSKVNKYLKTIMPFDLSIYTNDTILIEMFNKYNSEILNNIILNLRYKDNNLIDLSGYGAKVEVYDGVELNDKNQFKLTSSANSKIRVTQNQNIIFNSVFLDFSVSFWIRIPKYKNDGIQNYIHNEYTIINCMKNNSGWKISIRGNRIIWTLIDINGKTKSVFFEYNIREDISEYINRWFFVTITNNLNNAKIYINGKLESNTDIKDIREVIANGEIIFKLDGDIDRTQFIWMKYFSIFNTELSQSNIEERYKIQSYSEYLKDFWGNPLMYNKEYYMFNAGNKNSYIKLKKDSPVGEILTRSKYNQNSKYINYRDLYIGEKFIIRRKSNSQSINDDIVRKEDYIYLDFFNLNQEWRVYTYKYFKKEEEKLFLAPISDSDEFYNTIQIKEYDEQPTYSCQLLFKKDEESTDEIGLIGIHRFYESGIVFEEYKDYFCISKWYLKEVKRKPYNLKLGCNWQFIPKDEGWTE
Procedure, shortened: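 Recombinant BoNT/B LC (30-40 nM) with 0.4 mM 35-mer human VAMP-2 (60-94) peptide, 1 mM DTT, 50 mM HEPES pH 7.3. Compound was added at 20 µM final without preincubation, then 5 min at 37°C. TFA stop, reverse-phase HPLC quantification of cleavage. Means ± SD of two independent assays.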

[8] = target: Botulinum neurotoxin type A (Clostridium botulinum) (UniProt P0DPI0); assay: Inhibition of protease activity of recombinant full-length Clostridium botulinum BoNT/A light chain at 200 uM after 5 mins by HPLC-based assay
Procedure, shortened: (§2)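 Full-length recombinant BoNT/A LC (110-140 nM) with 0.8 mM SNAP-25 17-mer peptide in 50 mM HEPES pH 7.3. Compound was added from DMSO stock without preincubation, then LC, 5 min at 37°C. TFA stop, reverse-phase HPLC. Percent inhibition came from substrate cleaved with versus without compound; the 20 µM data are means ± SD of two independent assays.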

[9] = target: Botulinum neurotoxin type A (Clostridium botulinum) (UniProt P0DPI0); assay: Inhibition of protease activity of recombinant full-length Clostridium botulinum BoNT/A light chain at 20 uM after 5 mins by HPLC-based assay; procedure, shortened: as §2
[10] = target: Botulinum neurotoxin type A (Clostridium botulinum) (UniProt P0DPI0); assay: Inhibition of Clostridium botulinum BoNT/A-mediated neuromuscular block in CD1 mouse phrenic nerve hemidiaphragm assessed as time required to 50% loss of twitch tension at 20 uM after 15 to 20 mins
[11] = target: Botulinum neurotoxin type A (Clostridium botulinum) (UniProt P0DPI0); assay: Inhibition of Clostridium botulinum BoNT/A-mediated neuromuscular block in CD1 mouse phrenic nerve hemidiaphragm assessed as time required to 50% loss of twitch tension at 0.5 uM after 15 to 20 mins
[12] = target: T1, Botulinum neurotoxin type A; assay: Binding affinity to Clostridium botulinum BoNT/A
[13] = target: Botulinum neurotoxin type A (Clostridium botulinum) (UniProt P0DPI0); assay: Inhibition of Clostridium botulinum BoNT/A-mediated neuromuscular block in CD1 mouse phrenic nerve hemidiaphragm assessed as time required to 50% loss of twitch tension at 5 uM after 15 to 20 mins
[14] = Cytotoxicity against mouse Neuro2a cells at >= 10 uM; format: cell-based; details: n2a

Row | Compound | inhibition [1] | Activity [2] | IC50 [3] | Activity [4] | IC50 [6] | inhibition [7] | inhibition [8] | inhibition [9] | other results
1 | Oc1c(C(Nc2ccccn2)c2ccccc2)ccc2cccnc12 (racemic) | Active | Active | 1.5 µM | inactive | 1.6 µM | 8.8% | – | – | TIME [5]: 4.44 h
2 | O=[N+]([O-])c1cccc(CN(Cc2cccc([N+](=O)[O-])c2O)c2ccccc2)c1O | – | – | – | – | – | – | 75% | 37% | –
3 | CC(CO)(Nc1ccc([N+](=O)[O-])cc1[N+](=O)[O-])C(=O)O (racemic) | – | – | – | – | – | – | 65% | 29% | –
4 | Oc1c(C(Nc2cccc3cccnc23)c2ccccc2)ccc2cccnc12 (racemic) | 66% | Active | 3.9 µM | inactive | 3.2 µM | 6.9% | 91.9% | – | TIME [10]: 1.09 h
5 | O=[N+]([O-])c1ccc(NCCNc2ccc([N+](=O)[O-])cc2)cc1 | – | – | – | – | – | – | 80% | 44% | –
6 | Cc1ccc(NC(=O)/C(CC(=O)c2sc(Nc3ccccc3Cl)nc2C)=N/Nc2ccc([N+](=O)[O-])cc2[N+](=O)[O-])c(C)c1 | – | – | – | – | – | – | 85% | 51% | –
7 | O=C1c2ccccc2C(=O)N1CNc1ccccc1/C(=N/Nc1ccc([N+](=O)[O-])cc1[N+](=O)[O-])c1ccccc1 | – | – | – | – | – | – | 82% | 49% | –
8 | CCOc1ccc(C(Nc2cccnc2)c2cc(Cl)c3cccnc3c2O)cc1 (racemic) | Active | Active | 1.6 µM | inactive | 2.1 µM | 31.2% | 96.2% | – | TIME [11]: 4.52 h
9 | Ac-CRATKML-NH2 | – | – | – | – | – | – | – | – | Ki [12]: 1.9 µM; Activity [10]: inactive; TIME [10]: 0.878 h
10 | Cc1ccc([N+](=O)[O-])cc1NC(=O)NNC(=O)CNC(=O)NCc1ccco1 | – | – | – | – | – | – | 75% | 52% | –
11 | Oc1c(C(Nc2cccnc2)c2ccc(C(F)(F)F)cc2)ccc2cccnc12 (racemic) | Active | Active | 5 µM | inactive | 4.7 µM | 30.2% | 92.7% | – | TIME [13]: 3.6 h
12 | O=[N+]([O-])c1ccc(NC(c2ccccc2)c2ccc3cccnc3c2O)cc1 (racemic) | – | – | – | – | – | – | 87% | 52% | Activity [14]: Toxic
13 | Oc1c(C(Nc2cccnc2)c2ccccc2F)ccc2cccnc12 (racemic) | 68% | Active | 2.4 µM | inactive | 3.9 µM | 16.8% | 92.8% | – | TIME [5]: 4.68 h
